According to article PMC11229888 (RSC Advances, 2024):

How the values were obtained:
[1] = tested on: MCF-7; test: MTT anti-proliferative assay, MCF-7; assay type: cell-based; details: Homo sapiens, MCF7, read-out: IC50 MCF-7
Method in brief: (§1)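 Cells grown in RPMI-1640 with 10% FBS, 100 units per ml penicillin and 100 μg ml−1 streptomycin at 37 °C, 5% CO2. Seeded at 1.0 × 10^4 cells per well for 48 h, then exposed to a range of test compound concentrations for 24 h. MTT (5 mg ml−1) added for 4 h, formazan dissolved in DMSO, A570 read; viability as percent of untreated; IC50 derived.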

[2] = tested on: Hep G2; test: MTT anti-proliferative assay, Hep G2; assay type: cell-based; details: Homo sapiens, HepG2, read-out: IC50 Hep G2
Method in brief: as §1

[3] = molecular target: VEGFR-2 (Homo sapiens, UniProt P35968); test: biochemical; details: IC50 VEGFR-2, mean ± S.D. of three experiments
[4] = tested on: VEGFR-1; details: read-out: IC50 VEGFR-1; cited from earlier work

VEGFR-2, sequence (P35968 20-1356): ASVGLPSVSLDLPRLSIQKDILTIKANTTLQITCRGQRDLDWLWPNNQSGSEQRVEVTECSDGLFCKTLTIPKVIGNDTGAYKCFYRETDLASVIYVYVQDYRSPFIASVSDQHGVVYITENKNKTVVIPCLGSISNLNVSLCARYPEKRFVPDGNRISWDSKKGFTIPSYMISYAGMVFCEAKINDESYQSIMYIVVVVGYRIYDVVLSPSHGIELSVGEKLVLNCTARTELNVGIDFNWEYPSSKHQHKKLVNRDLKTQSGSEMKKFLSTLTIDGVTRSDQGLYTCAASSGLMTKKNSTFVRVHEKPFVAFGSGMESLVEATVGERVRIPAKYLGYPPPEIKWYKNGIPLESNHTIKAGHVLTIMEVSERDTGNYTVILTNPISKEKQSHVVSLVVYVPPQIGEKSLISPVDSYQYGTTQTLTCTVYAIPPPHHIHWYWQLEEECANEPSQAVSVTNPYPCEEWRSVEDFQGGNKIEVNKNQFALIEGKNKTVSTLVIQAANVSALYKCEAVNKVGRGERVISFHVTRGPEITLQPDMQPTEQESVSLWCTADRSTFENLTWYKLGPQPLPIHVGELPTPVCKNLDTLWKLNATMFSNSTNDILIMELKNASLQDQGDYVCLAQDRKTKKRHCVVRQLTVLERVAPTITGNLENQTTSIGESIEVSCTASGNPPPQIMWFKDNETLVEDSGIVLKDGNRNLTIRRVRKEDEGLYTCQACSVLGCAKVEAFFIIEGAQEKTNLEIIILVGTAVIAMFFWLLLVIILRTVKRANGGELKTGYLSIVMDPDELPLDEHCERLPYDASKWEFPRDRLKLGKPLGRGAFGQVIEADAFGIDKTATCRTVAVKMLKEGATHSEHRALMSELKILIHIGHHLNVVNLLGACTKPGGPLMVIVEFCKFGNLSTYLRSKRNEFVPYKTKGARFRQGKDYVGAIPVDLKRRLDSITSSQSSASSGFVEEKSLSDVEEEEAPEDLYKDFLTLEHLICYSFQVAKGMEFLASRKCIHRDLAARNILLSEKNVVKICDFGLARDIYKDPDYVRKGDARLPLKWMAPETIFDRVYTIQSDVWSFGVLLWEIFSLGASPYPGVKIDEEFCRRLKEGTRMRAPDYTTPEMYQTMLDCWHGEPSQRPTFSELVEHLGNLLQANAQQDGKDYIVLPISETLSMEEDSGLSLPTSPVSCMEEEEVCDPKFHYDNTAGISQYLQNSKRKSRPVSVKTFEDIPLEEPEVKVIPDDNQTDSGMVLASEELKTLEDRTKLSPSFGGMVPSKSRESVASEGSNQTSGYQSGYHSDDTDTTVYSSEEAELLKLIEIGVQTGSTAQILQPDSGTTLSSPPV

| IC50 [1] [nM] | IC50 [3] [nM] | SMILES | IC50 [2] [nM] | IC50 [4] [nM] |
| --- | --- | --- | --- | --- |
| 1550 ± 10 | – | CC(=NNC(=O)c1ccccc1)c1ccc(Nc2nnc(-c3ccc(Cl)cc3)c3ccccc23)cc1 [Compound 2a, N′-(1-[4-{(4-[4-Chlorophenyl]phthalazin-1-yl)amino}phenyl]ethylidene)benzohydrazide] | 770 ± 10 | – |
| 980 ± 10 | – | CC(=NNC(=O)c1ccccc1Br)c1ccc(Nc2nnc(-c3ccc(Cl)cc3)c3ccccc23)cc1 [Compound 2b, 2-Bromo-N′-(1-[4-{(4-[4-chlorophenyl]phthalazin-1-yl)amino}phenyl]ethylidene)benzohydrazide] | 630 ± 10 | – |
| 1740 ± 10 | – | CC(=NNC(=O)c1ccccc1Cl)c1ccc(Nc2nnc(-c3ccc(Cl)cc3)c3ccccc23)cc1 [Compound 2c, 2-Chloro-N′-(1-[4-{(4-[4-chlorophenyl]phthalazin-1-yl)amino}phenyl]ethylidene)benzohydrazide] | 590 ± 10 | – |
| 3710 ± 70 | – | CC(=NNC(=O)c1ccccc1O)c1ccc(Nc2nnc(-c3ccc(Cl)cc3)c3ccccc23)cc1 [Compound 2d, N′-(1-[4-{(4-[4-Chlorophenyl]phthalazin-1-yl)amino}phenyl]ethylidene)-2-hydroxybenzohydrazide] | 2180 ± 30 | – |
| 710 ± 20 | – | CC(=NNC(=O)c1ccc(N)cc1)c1ccc(Nc2nnc(-c3ccc(Cl)cc3)c3ccccc23)cc1 [Compound 2e, 4-Amino-N′-(1-[4-{(4-[4-chlorophenyl]phthalazin-1-yl)amino}phenyl]ethylidene)benzohydrazide] | 1190 ± 40 | – |
| 780 ± 10 | – | CC(=NNC(=O)c1cccnc1)c1ccc(Nc2nnc(-c3ccc(Cl)cc3)c3ccccc23)cc1 [Compound 2f, N′-(1-[4-{(4-[4-Chlorophenyl]phthalazin-1-yl)amino}phenyl]ethylidene)nicotinohydrazide] | 750 ± 10 | – |
| 150 | 148 ± 10 | CC(=NNC(=O)c1ccncc1)c1ccc(Nc2nnc(-c3ccc(Cl)cc3)c3ccccc23)cc1 [Compound 2g, N′-(1-[4-{(4-[4-Chlorophenyl]phthalazin-1-yl)amino}phenyl]ethylidene)isonicotinohydrazide] | 120 ± 10 | – |
| 180 | 375 ± 10 | CC(=NNC(N)=S)c1ccc(Nc2nnc(-c3ccc(Cl)cc3)c3ccccc23)cc1 [Compound 3a, 2-(1-[4-{(4-[4-Chlorophenyl]phthalazin-1-yl)amino}phenyl]ethylidene)hydrazine-1-carbothioamide] | 180 | – |
| 870 ± 20 | – | CC(=NNC(=S)Nc1ccccc1)c1ccc(Nc2nnc(-c3ccc(Cl)cc3)c3ccccc23)cc1 [Compound 3b, 2-(1-[4-{(4-[4-Chlorophenyl]phthalazin-1-yl)amino}phenyl]ethylidene)-N-phenylhydrazine-1-carbothioamide] | 1530 ± 60 | – |
| 180 | 196 ± 10 | O=C(Nc1ccccc1)Nc1ccc(Oc2nnc(-c3ccc(Cl)cc3)c3ccccc23)cc1 [Compound 4a, 1-(4-[{4-(4-Chlorophenyl)phthalazin-1-yl}oxy]phenyl)-3-phenylurea] | 90 ± 10 | – |
| 1520 ± 10 | – | S=C(Nc1ccccc1)Nc1ccc(Oc2nnc(-c3ccc(Cl)cc3)c3ccccc23)cc1 [Compound 4b, 1-(4-[{4-(4-Chlorophenyl)phthalazin-1-yl}oxy]phenyl)-3-phenylthiourea] | 1630 ± 30 | – |
| 180 | 548 ± 20 | CC(=O)Nc1ccc(Oc2nnc(-c3ccc(Cl)cc3)c3ccccc23)cc1 [Compound 5a, N-(4-[{4-(4-Chlorophenyl)phthalazin-1-yl}oxy]phenyl)acetamide] | 260 | – |
| 150 | 331 ± 10 | O=C(Nc1ccc(Oc2nnc(-c3ccc(Cl)cc3)c3ccccc23)cc1)c1ccccc1 [Compound 5b, N-(4-[{4-(4-Chlorophenyl)phthalazin-1-yl}oxy]phenyl)benzamide] | 220 | – |
| 180 | – | O=C(Nc1ccc(Oc2nnc(-c3ccc(Cl)cc3)c3ccccc23)cc1)c1cccc([N+](=O)[O-])c1 [Compound 5c, N-(4-[{4-(4-Chlorophenyl)phthalazin-1-yl}oxy]phenyl)-3-nitrobenzamide] | 1370 ± 140 | – |
| 1120 ± 20 | – | O=C(C=Cc1ccccc1)Nc1ccc(Oc2nnc(-c3ccc(Cl)cc3)c3ccccc23)cc1 [Compound 5d, N-(4-[{4-(4-Chlorophenyl)phthalazin-1-yl}oxy]phenyl)cinnamamide] | 1260 ± 30 | – |
| 50 ± 10 | – | CNC(=O)c1cc(Oc2ccc(NC(=O)Nc3ccc(Cl)c(C(F)(F)F)c3)cc2)ccn1 [Sorafenib, reference compound] | 30 ± 10 | – |
| – | – | Clc1ccc(Nc2nnc(Cc3ccncc3)c3ccccc23)cc1 [Vatalanib] | – | 380 |
